From ChEMBL document CHEMBL1833970, “One-pot syntheses of pseudopteroxazoles from pseudopterosins: a rapid route to non-natural congeners with improved antimicrobial activity” (J Nat Prod, 2011)
In brackets after ≈: the same amount, converted by molar mass. Activity calls are given as the source filed them. The rule behind the calls is not given here.

Experiments:
Enterococcus faecium = assay: Antimicrobial activity against vancomycin-resistant Enterococcus faecium Ef 379 after 22 hrs by microbroth dilution antibiotic susceptibility assay; type: functional, organism-based; details: Ef 379, 22 h
Method in brief: (§1)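 CLSI M7-A6 broth microdilution, run in triplicate. Compounds were made up in sterile 20% DMSO and serially diluted to eight concentrations. Plates carried uninoculated and untreated controls (media + 20% DMSO) plus a control antibiotic column. OD600 was read at time zero and after 22 h at 37 °C. Time-zero readings were subtracted, survival was calculated relative to vehicle wells, and IC50 was derived.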

Pseudomonas aeruginosa = assay: Antimicrobial activity against Pseudomonas aeruginosa ATCC 14210 after 22 hrs by microbroth dilution antibiotic susceptibility assay; type: functional, organism-based
Method in brief: (§2)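 Microbroth dilution per CLSI M7-A6. Compounds in sterile 20% DMSO, serially diluted to eight concentrations, tested in triplicate with uninoculated and untreated controls. Control antibiotic was gentamycin for P. aeruginosa, ciprofloxacin for P. vulgaris and nystatin for C. albicans. OD600 read at time zero and after 22 h at 37 °C. Survival relative to vehicle calculated after baseline subtraction; IC50 derived.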

Staphylococcus aureus = assay: Antimicrobial activity against methicillin-resistant Staphylococcus aureus ATCC 33591 after 22 hrs by microbroth dilution antibiotic susceptibility assay; type: functional, organism-based; details: ATCC 33591, 22 h; method in brief: as §1
Candida albicans = assay: Antimicrobial activity against Candida albicans ATCC 14035 after 22 hrs by microbroth dilution antibiotic susceptibility assay; type: functional, organism-based; method in brief: as §2
[1] = system: Mycolicibacterium diernhoferi; assay: Antimicrobial activity against Mycobacterium diernhoferi ATCC 19340 after 5 days by microbroth dilution antibiotic susceptibility assay; type: functional; details: ATCC 19340, 120 h
Method in brief: (§3)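 Microbroth dilution per CLSI M24-A for fast-growing mycobacteria. Compounds prepared in sterile 20% DMSO and serially diluted to eight concentrations, triplicate on separate plates. Uninoculated and untreated (media + 20% DMSO) controls plus a control antibiotic column. Incubated 5 days at 30 °C; growth relative to untreated wells scored visually to give MIC.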

[2] = system: Mycolicibacterium smegmatis; assay: Antimicrobial activity against Mycobacterium smegmatis ATCC 12051 after 5 days by microbroth dilution antibiotic susceptibility assay; type: functional; details: ATCC 12051, 120 h; method in brief: as §3
Proteus vulgaris = assay: Antimicrobial activity against Proteus vulgaris ATCC 12454 after 22 hrs by microbroth dilution antibiotic susceptibility assay; type: functional, organism-based; method in brief: as §2

| SMILES | IC50 (Enterococcus faecium) [µg/mL] | Activity (Pseudomonas aeruginosa) | IC50 (Staphylococcus aureus) [µg/mL] | Activity (Candida albicans) | MIC [1] [µg/mL] | MIC [2] [µg/mL] | Activity (Proteus vulgaris) |
| --- | --- | --- | --- | --- | --- | --- | --- |
| COc1ccccc1-c1nc2c(C)c3c4c(c2o1)[C@@H](C)CC[C@@H]4[C@@H](C)C[C@H]3C=C(C)C | > 128 | inactive | > 128 | inactive | > 64 | > 64 |  |
| CC(C)=C[C@@H]1C[C@H](C)[C@H]2CC[C@H](C)c3c2c1c(C)c1nc(-c2ccc(F)cc2)oc31 |  | inactive |  | inactive | > 64 | > 64 |  |
| CC(C)=C[C@@H]1C[C@H](C)[C@H]2CC[C@H](C)c3c2c1c(C)c1nc(CCC(N)=O)oc31 | 7 (≈ 18.4 µM) | inactive | 7 (≈ 18.4 µM) | inactive | 4 (≈ 10.5 µM) | 4 (≈ 10.5 µM) |  |
| CC[C@H](C)c1nc2c(C)c3c4c(c2o1)[C@@H](C)CC[C@@H]4[C@@H](C)C[C@H]3C=C(C)C | > 128 | inactive | > 128 | inactive | > 64 | > 64 |  |
| COC(=O)CCc1nc2c(C)c3c4c(c2o1)[C@@H](C)CC[C@@H]4[C@@H](C)C[C@H]3C=C(C)C | > 128 | inactive | > 128 | inactive | > 128 | > 128 |  |
| CC(C)=C[C@@H]1C[C@H](C)[C@H]2CC[C@H](C)c3c2c1c(C)c1nc(C)oc31 | 2.5 (≈ 7.73 µM) | inactive | > 128 | inactive | 4 (≈ 12.4 µM) | 8 (≈ 24.7 µM) |  |
| CSCCc1nc2c(C)c3c4c(c2o1)[C@@H](C)CC[C@@H]4[C@@H](C)C[C@H]3C=C(C)C | > 128 | inactive | > 128 | inactive | 16 (≈ 41.7 µM) | 16 (≈ 41.7 µM) |  |
| CC(C)=C[C@@H]1C[C@H](C)[C@H]2CC[C@H](C)c3c2c1c(C)c1nc([C@@H](C)O)oc31 | > 128 | inactive | > 128 | inactive | 8 (≈ 22.6 µM) | 16 (≈ 45.3 µM) |  |
| CC(C)=C[C@@H]1C[C@H](C)[C@H]2CC[C@H](C)c3c2c1c(C)c1ocnc31 [ISOPSEUDOPTEROXAZOLE] | 13 (≈ 42 µM) | inactive | > 128 | inactive | 8 (≈ 25.9 µM) | 8 (≈ 25.9 µM) |  |
| CC(C)=C[C@@H]1C[C@H](C)[C@H]2CC[C@H](C)c3c2c1c(C)c1ncoc31 [PSEUDOPTEROXAZOLE] | 13 (≈ 42 µM) | inactive | > 128 | inactive | 4 (≈ 12.9 µM) | 2 (≈ 6.46 µM) | inactive |
| NNC(=O)c1ccncc1 [ISONIAZID] |  |  |  |  | 0.25 (≈ 1.82 µM) | 1 (≈ 7.29 µM) |  |
| CCCCCc1nc2c(C)c3c4c(c2o1)[C@@H](C)CC[C@@H]4[C@@H](C)C[C@H]3C=C(C)C [HOMOPSEUDOPTEROXAZOLE] | > 128 | inactive | > 128 | inactive | > 64 | > 64 |  |
| CO[C@H]1/C=C/O[C@@]2(C)Oc3c(C)c(O)c4c(O)c(c(/C=N/N5CCN(C)CC5)c(O)c4c3C2=O)NC(=O)/C(C)=C\C=C\[C@H](C)[C@H](O)[C@@H](C)[C@@H](O)[C@@H](C)[C@H](OC(C)=O)[C@@H]1C [RIFAMPIN] | 8.75 (≈ 10.6 µM) |  |  |  | 4 (≈ 4.86 µM) | 4 (≈ 4.86 µM) |  |
| CC(C)=C[C@@H]1C[C@H](C)[C@H]2CC[C@H](C)c3c2c1c(C)c1nc(CC(N)=O)oc31 | 4 (≈ 10.9 µM) | inactive | 3 (≈ 8.19 µM) | inactive | 2 (≈ 5.46 µM) | 4 (≈ 10.9 µM) | inactive |
| CC(C)=C[C@@H]1C[C@H](C)[C@H]2CC[C@H](C)c3c2c1c(C)c1nc(Cc2ccccc2)oc31 | > 128 | inactive | > 128 | inactive | 4 (≈ 10 µM) | > 64 |  |
| CC(C)=C[C@@H]1C[C@H](C)[C@H]2CC[C@H](C)c3c2c1c(C)c1nc(CCC(=O)O)oc31 | 12 (≈ 31.5 µM) | inactive | 12 (≈ 31.5 µM) | inactive | 4 (≈ 10.5 µM) | 8 (≈ 21 µM) |  |
| CN[C@H](CC(C)C)C(=O)N[C@H]1C(=O)N[C@@H](CC(N)=O)C(=O)N[C@H]2C(=O)N[C@H]3C(=O)N[C@H](C(=O)N[C@H](C(=O)O)c4cc(O)cc(O)c4-c4cc3ccc4O)[C@H](O)c3ccc(c(Cl)c3)Oc3cc2cc(c3O[C@@H]2O[C@H](CO)[C@@H](O)[C@H](O)[C@H]2O[C@H]2C[C@](C)(N)[C@H](O)[C@H](C)O2)Oc2ccc(cc2Cl)[C@H]1O [VANCOMYCIN] |  |  | 12.2 (≈ 8.45 µM) |  |  |  |  |
